Assay results reported in ChEMBL document CHEMBL1671806, “New imidazolidinedione derivatives as antimalarial agents” (Bioorg Med Chem, 2011).
Converted amounts (≈) assume the structure as drawn. The source made the active and inactive calls. The rule behind the calls is not given here.

How the values were obtained:
Plasmodium berghei [1] = assay: Antiplasmodial activity against Plasmodium berghei sporozoites infected in orally dosed mouse administered for three consecutive days one day before infection; format: functional; settings: po, 24 h, read-out: MED
Summary of the method: (§1)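 Mice were inoculated with P. berghei sporozoites. For oral dosing, compounds were ground and suspended in hydroxyethylcellulose plus Tween 80; for sc dosing, they were suspended in peanut oil. Doses were given once daily on three consecutive days: the day before, 4 h before, and the day after inoculation. Several dose levels were used, up to 320 mg/kg/day. Cure was scored.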

Mus musculus = species on record: Mus musculus; assay: Metabolic stability in mouse liver microsome by LC-MS/MS method; settings: liver microsomes
Plasmodium falciparum [2] = assay: Antimicrobial activity against Plasmodium falciparum D6 by microdilution method; format: functional, organism-based
[3] = Toxicity in Plasmodium berghei sporozoites infected orally dosed mouse administered for three consecutive days one day before infection; format: organism-based; settings: in vivo, po
Summary of the method: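 Mice received P. berghei sporozoites. Each compound was ground and suspended in hydroxyethylcellulose plus Tween 80, then given orally at several dose levels up to 320 mg/kg/day. Dosing was once daily for three consecutive days: the day before, 4 h before, and the day after sporozoite inoculation.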

Plasmodium falciparum [4] = assay: Antimicrobial activity against Plasmodium falciparum TM91C235 by microdilution method; format: functional, organism-based
Plasmodium falciparum [5] = assay: Antimicrobial activity against Plasmodium falciparum W2 by microdilution method; format: functional, organism-based
Plasmodium cynomolgi [6] = assay: Antiplasmodial activity against Plasmodium cynomolgi sporozoites infected in Rhesus monkey assessed as relapse time at 10 mg/kg/day, po administered for 7 consecutive days
Homo sapiens = species on record: Homo sapiens; assay: Metabolic stability in human liver microsome by LC-MS/MS method; settings: liver microsomes
Plasmodium berghei [7] = assay: Antiplasmodial activity against Plasmodium berghei sporozoites infected in orally dosed mouse assessed as cure from infection 160 mg/kg/day, po administered for three consecutive days before infection measured after at day 31; format: functional, organism-based; summary of the method: as §1
Plasmodium cynomolgi [8] = assay: Antiplasmodial activity against Plasmodium cynomolgi sporozoites infected in Rhesus monkey assessed as delay in detection of parasites in blood at 0.316 mg/kg/day, po administered for three consecutive days before infection; format: functional
Plasmodium cynomolgi [9] = assay: Antiplasmodial activity against Plasmodium cynomolgi sporozoites infected in Rhesus monkey assessed as duration for detection of parasites in blood at 0.316 mg/kg/day, po administered for three consecutive days before infection (reference value: 8 days); format: functional
[10] = Plasmodium falciparum, D6, read-out: IC50
[11] = Plasmodium falciparum, TM91C235, read-out: IC50
[12] = Plasmodium falciparum, W2, read-out: IC50

CCCCCCN/C(=N\C1=NC(=O)C(=O)N1C(C)C)Nc1ccc(Cl)c(Cl)c1
minimal effective dose (Plasmodium berghei [1]): > 160 mg/kg/day | half-life (Mus musculus): 0.131 h | IC50 (Plasmodium falciparum [2]): 1.35 µg/mL (≈ 3.17 µM) | IC50 (Plasmodium falciparum [2]; [10]): 1.35 µg/mL (≈ 3.17 µM) | MTD at 3 days [3]: ≥ 160 mg/kg/day | IC50 (Plasmodium falciparum [4]): 2.8 µg/mL (≈ 6.57 µM) | IC50 (Plasmodium falciparum [4]; [11]): 2.8 µg/mL (≈ 6.57 µM) | IC50 (Plasmodium falciparum [5]): 2.62 µg/mL (≈ 6.15 µM) | IC50 (Plasmodium falciparum [5]; [12]): 2.62 µg/mL (≈ 6.15 µM)

CCN(CC)CCCC(C)Nc1ccnc2cc(Cl)ccc12 (stereo not given) [CHLOROQUINE]
Time (Plasmodium cynomolgi [6]): 11 days

CC(C)N1C(=O)C(=O)N=C1/N=C(\NCc1ccccc1)Nc1ccc(Cl)c(Cl)c1
minimal effective dose (Plasmodium berghei [1]): > 320 mg/kg/day | half-life (Mus musculus): > 1 h | IC50 (Plasmodium falciparum [2]): 2.36 µg/mL (≈ 5.46 µM) | IC50 (Plasmodium falciparum [2]; [10]): 2.36 µg/mL (≈ 5.46 µM) | MTD at 3 days [3]: ≥ 320 mg/kg/day | IC50 (Plasmodium falciparum [4]; [11]): > 5 µg/mL | half-life (Homo sapiens): > 1 h | IC50 (Plasmodium falciparum [5]): 1.3 µg/mL (≈ 3.01 µM) | IC50 (Plasmodium falciparum [5]; [12]): 1.3 µg/mL (≈ 3.01 µM)

CC(C)N1C(=O)C(=O)N=C1/N=C(\NCCN(C)C)Nc1ccc(Cl)c(Cl)c1
minimal effective dose (Plasmodium berghei [1]): > 160 mg/kg/day | half-life (Mus musculus): > 1 h | IC50 (Plasmodium falciparum [2]; [10]): > 5 µg/mL | MTD at 3 days [3]: ≥ 160 mg/kg/day | IC50 (Plasmodium falciparum [4]; [11]): > 5 µg/mL | half-life (Homo sapiens): > 1 h | IC50 (Plasmodium falciparum [5]; [12]): > 5 µg/mL

C=CCON/C(=N\C1=NC(=O)C(=O)N1C(C)C)Nc1ccc(Cl)c(Cl)c1
minimal effective dose (Plasmodium berghei [1]): 160 mg/kg/day | half-life (Mus musculus): > 1 h | IC50 (Plasmodium falciparum [2]): 8.5 µg/mL (≈ 21.3 µM) | IC50 (Plasmodium falciparum [2]; [10]): 8.5 µg/mL (≈ 21.3 µM) | Activity (Plasmodium berghei [7]): Active | MTD at 3 days [3]: 120 mg/kg/day | IC50 (Plasmodium falciparum [4]; [11]): > 15 µg/mL | half-life (Homo sapiens): > 1 h | IC50 (Plasmodium falciparum [5]): 6.7 µg/mL (≈ 16.8 µM) | IC50 (Plasmodium falciparum [5]; [12]): 6.7 µg/mL (≈ 16.8 µM)

CC(C)N1C(=O)C(=O)N=C1/N=C(\NCCCCCCNC(=O)OC(C)(C)C)Nc1ccc(Cl)c(Cl)c1
minimal effective dose (Plasmodium berghei [1]): > 160 mg/kg/day | half-life (Mus musculus): 0.182 h | IC50 (Plasmodium falciparum [2]; [10]): > 5 µg/mL | MTD at 3 days [3]: ≥ 160 mg/kg/day | IC50 (Plasmodium falciparum [4]; [11]): > 5 µg/mL | half-life (Homo sapiens): 0.208 h | IC50 (Plasmodium falciparum [5]): 1.46 µg/mL (≈ 2.7 µM) | IC50 (Plasmodium falciparum [5]; [12]): 1.46 µg/mL (≈ 2.7 µM)

CC(C)N1C(=O)C(=O)N=C1/N=C(\NCC(C)(C)C)Nc1ccc(Cl)c(Cl)c1
minimal effective dose (Plasmodium berghei [1]): 160 mg/kg/day | half-life (Mus musculus): > 1 h | IC50 (Plasmodium falciparum [2]): 1.1 µg/mL (≈ 2.67 µM) | IC50 (Plasmodium falciparum [2]; [10]): 1.1 µg/mL (≈ 2.67 µM) | Activity (Plasmodium berghei [7]): Active | MTD at 3 days [3]: ≥ 320 mg/kg/day | IC50 (Plasmodium falciparum [4]): 0.95 µg/mL (≈ 2.3 µM) | IC50 (Plasmodium falciparum [4]; [11]): 0.95 µg/mL (≈ 2.3 µM) | half-life (Homo sapiens): > 1 h | IC50 (Plasmodium falciparum [5]): 0.37 µg/mL (≈ 0.897 µM) | IC50 (Plasmodium falciparum [5]; [12]): 0.37 µg/mL (≈ 0.897 µM)

CC(C)N1C(=O)C(=O)N=C1/N=C(\NCCN1CCCC1)Nc1ccc(Cl)c(Cl)c1
minimal effective dose (Plasmodium berghei [1]): > 160 mg/kg/day | half-life (Mus musculus): 0.886 h | IC50 (Plasmodium falciparum [2]; [10]): > 5 µg/mL | MTD at 3 days [3]: ≥ 160 mg/kg/day | IC50 (Plasmodium falciparum [4]; [11]): > 5 µg/mL | half-life (Homo sapiens): > 1 h | IC50 (Plasmodium falciparum [5]): 1.32 µg/mL (≈ 3 µM) | IC50 (Plasmodium falciparum [5]; [12]): 1.32 µg/mL (≈ 3 µM)

COc1cc(C)c2c(Oc3cccc(C(F)(F)F)c3)c(OC)cc(NC(C)CCCN)c2n1 (stereo not given) [TAFENOQUINE]
Time (Plasmodium cynomolgi [8]): 2 days | Time (Plasmodium cynomolgi [9]): 10 days

CC(C)N1C(=O)C(=O)N=C1/N=C(/Nc1ccc(Cl)c(Cl)c1)NC(C)(C)C
minimal effective dose (Plasmodium berghei [1]): > 320 mg/kg/day | half-life (Mus musculus): > 1 h | IC50 (Plasmodium falciparum [2]): 0.72 µg/mL (≈ 1.81 µM) | IC50 (Plasmodium falciparum [2]; [10]): 0.72 µg/mL (≈ 1.81 µM) | MTD at 3 days [3]: ≥ 320 mg/kg/day | IC50 (Plasmodium falciparum [4]): 1.36 µg/mL (≈ 3.41 µM) | IC50 (Plasmodium falciparum [4]; [11]): 1.36 µg/mL (≈ 3.41 µM) | half-life (Homo sapiens): > 1 h | IC50 (Plasmodium falciparum [5]): 1.15 µg/mL (≈ 2.89 µM) | IC50 (Plasmodium falciparum [5]; [12]): 1.15 µg/mL (≈ 2.89 µM)

CC(C)N1C(=O)C(=O)N=C1/N=C(\NOC(C)(C)C)Nc1ccc(Cl)c(Cl)c1
minimal effective dose (Plasmodium berghei [1]): > 160 mg/kg/day | half-life (Mus musculus): > 1 h | IC50 (Plasmodium falciparum [2]): 2.75 µg/mL (≈ 6.64 µM) | IC50 (Plasmodium falciparum [2]; [10]): 2.75 µg/mL (≈ 6.64 µM) | MTD at 3 days [3]: ≥ 160 mg/kg/day | IC50 (Plasmodium falciparum [4]): 3.36 µg/mL (≈ 8.11 µM) | IC50 (Plasmodium falciparum [4]; [11]): 3.36 µg/mL (≈ 8.11 µM) | half-life (Homo sapiens): > 1 h | IC50 (Plasmodium falciparum [5]): 1.14 µg/mL (≈ 2.75 µM) | IC50 (Plasmodium falciparum [5]; [12]): 1.14 µg/mL (≈ 2.75 µM)
